Results taken from ChEMBL document CHEMBL1131251, “Inhibition of in vitro and in vivo HIV replication by a distamycin analogue that interferes with chemokine receptor function: a candidate for chemotherapeutic and microbicidal application” (J Med Chem, 1998).

What was measured:
Details in all cases: HEK293; concentration not given here
[1] = target: C-C chemokine receptor type 5 (Homo sapiens) (UniProt P51681); assay: The compound was tested for inhibition of Chemokine (MIP-1Alpha) binding against C-C chemokine receptor type 5 transfected in HEK 293 cells; type: cell-based
Outline: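 Competition binding in HEK-293 cells transfected with the named receptor, at 1 × 10^6 cells/mL in RPMI 1640 with 1% BSA and 5 mM HEPES pH 8.0. Cells were mixed with 0.2 ng/assay radiolabeled chemokine plus test compound at a single concentration of 200 μM, rotated 45 min at room temperature, then spun through a 10% sucrose/PBS cushion. Cell-bound radioactivity was gamma-counted; triplicates, n ≥ 2; t-test against a drug-free control.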

[2] = target: C-C chemokine receptor type 5 (Homo sapiens) (UniProt P51681); assay: The compound was tested for inhibition of Chemokine (RANTES) binding against C-C chemokine receptor type 5 transfected in HEK 293 cells; type: cell-based
Outline: (§1)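 CCR5 stably transfected HEK-293 cells at 1 × 10^6 cells/mL in RPMI 1640, 1% BSA, 5 mM HEPES pH 8.0. Constant radiolabeled chemokine (0.2 ng/assay) plus competitor at a single 200 μM concentration. Rotated 45 min at room temperature, spun through a 10% sucrose/PBS cushion, and cell-bound radioactivity gamma-counted. Inhibition measured against a drug-free control; triplicate, n ≥ 2.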

[3] = system: CXCR2 (Homo sapiens); assay: The compound was tested for inhibition of Chemokine (IL-8) binding against CXCR2 transfected in HEK 293 cells
[4] = target: C-C chemokine receptor type 5 (Homo sapiens) (UniProt P51681); assay: The compound was tested for inhibition of Chemokine (MIP-1Beta) binding against C-C chemokine receptor type 5 transfected in HEK 293 cells; type: cell-based; outline: as §1
[5] = system: CXCR2 (Homo sapiens); assay: The compound was tested for inhibition of Chemokine r (IL-8) binding against CXCR2 transfected in HEK 293 cells

Sequence of C-C chemokine receptor type 5 (Homo sapiens) (P51681 whole entry, looked up): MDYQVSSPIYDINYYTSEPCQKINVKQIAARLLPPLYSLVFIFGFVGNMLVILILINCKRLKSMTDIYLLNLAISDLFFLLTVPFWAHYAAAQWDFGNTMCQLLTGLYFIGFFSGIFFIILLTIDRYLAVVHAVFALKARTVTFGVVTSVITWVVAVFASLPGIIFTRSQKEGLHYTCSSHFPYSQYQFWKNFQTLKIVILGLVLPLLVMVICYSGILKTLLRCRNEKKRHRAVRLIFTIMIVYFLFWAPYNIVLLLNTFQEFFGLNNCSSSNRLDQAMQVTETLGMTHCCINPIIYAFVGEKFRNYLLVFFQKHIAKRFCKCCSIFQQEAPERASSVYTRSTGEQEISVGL

inhibition [1] [%] | inhibition [2] [%] | inhibition [3] [%] | inhibition [4] [%] | inhibition [5] [%] | Structure (SMILES)
6.5 | -3.1 | 5.4 |  |  | Cn1cc(NC(=O)c2cc(NC(=O)Nc3c[nH]c(C(=O)Nc4cc(C(=O)Nc5ccc(S(=O)(=O)O)c6cccc(S(=O)(=O)O)c56)n(C)c4)c3)c[nH]2)cc1C(=O)Nc1ccc(S(=O)(=O)O)c2cccc(S(=O)(=O)O)c12
9.5 | -1 |  | 6.6 | 0.3 | Cn1cc(N)cc1C(=O)Nc1ccc(S(=O)(=O)O)c2cc(S(=O)(=O)O)ccc12
